From publication PMC5019276 (International Journal of Nanomedicine, 2016)
In brackets after ≈: the same amount, converted by molar mass.

Assays:
HT-29 cells [1] = assay: In vitro cytotoxicity, MTT assay; format: cell-based; conditions: Homo sapiens, HT-29, read-out: IC50 (half maximal inhibitory concentration)
Summary of the method: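 HT-29 cells were grown in RPMI-1640 with 10% FBS and 1% penicillin/streptomycin. They were seeded at 3–5×10^4 cells/well and cultured 24 h at 37°C in humid 5% CO2. Drug-loaded and blank nanoparticles were then tested by MTT, with absorbance read at 490 nm. Viability (%) = absorbance of treated cells / absorbance of untreated cells × 100. Triplicates; mean ± SD (n=3).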

[2] = In vivo oral administration and pharmacokinetics; set-up: species or system rats; conditions: plasma, 100 mg/kg
HT-29 cells [3] = assay: Intracellular uptake by fluorescence microscopy; format: cell-based, Human; conditions: 7.5 μg/mL, 3 hours, 37°C
Summary of the method: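 HT-29 cells were seeded at 2.5×10^4 cells/well and incubated overnight at 37°C in 5% CO2. They were exposed to free drug or drug-loaded nanoparticles at 7.5 μg/mL for 3 h at 37°C, with untreated and blank-nanoparticle controls. Cells were rinsed three times with 37°C PBS. Imaging used fluorescence microscopy with 420–490 nm excitation and 490–560 nm emission.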

[4] = In vitro drug release by dialysis; format: physicochemical; conditions: pH 2.0, 5.0 and 6.8, after 72 hours
Summary of the method: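 Dialysis (MWCO 6–8 kDa): 2.5 mL of nanoparticle or free-drug solution (drug 0.2 mg/mL) against 10 mL medium. Media were 0.05 M glycine–HCl pH 2.0, 0.05 M phosphate pH 5.0 and 0.05 M phosphate pH 6.8, each with 1% ascorbic acid and 0.1% BHT. Stirred at 37°C for 72 h; 3.0 mL withdrawn at intervals and replaced. Drug measured by C18 HPLC at 420 nm. Run three times.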

Cmax ([2]; male, Sprague Dawley, rat, po): 11000 ± 1170 ng/mL
MRT last ([2]; male, Sprague Dawley, rat, po): 4.33 ± 0.67 h
Tmax ([2]; male, Sprague Dawley, rat, po): 1 h
half-life ([2]; male, Sprague Dawley, rat, po): 0.9 ± 0.89 h
AUC0–24 hours ([2]; oral): 65120 ± 7420 ng·h/mL
release after 72 hours (in words) [4]: completed its release/diffusion
Structure (SMILES): COc1cc(/C=C/C(=O)CC(=O)/C=C/c2ccc(O)c(OC)c2)ccc1O [Cur, Curcumin]
IC50 (HT-29 cells [1]): 28.5 µg/mL (≈ 77.4 µM)
fluorescence of cells (cell uptake) (HT-29 cells [3]): relatively faint
